Here are results for 37 variants from the RNAGym collection of RNA variant scans (doi:10.1126/science.aae0568).

Sequences and labels used below:
B1: tRNA (parent)
chain: GUUCCGUUGGCGUAAUGGUAACGCGUCUCCCUCCUAAGGAGAAGACUGCGGGUUCGAGUCCCGUACGGAACG

Fewer inactive variants are shown than the library holds.

Variants of B1 are the subject of this data set. The experiment in a line: yeast fitness relative to wild type (ratio to wild type); higher = fitter; tRNA-Arg(CCU), competitive growth, 37 C, YPD. Put shortly: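 For this measurement, the tRNA-Arg(CCU) gene was varied by chemical synthesis at a 3% per-site mutation rate across 69 sites, and each variant was placed at the native genomic locus in Saccharomyces cerevisiae. The pooled strains went through a 24-hour competition in YPD at 37°C in six parallel replicates, with amplicons from start and end populations read by 100-nucleotide paired-end sequencing. Darwinian fitness relative to wild type followed from the change in each genotype's frequency. Genotypes needed ≥ 100 starting reads, and estimates < 0.5 were set to 0.5.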
In the case of GUUCCGUUGGCGUAAUGGUAACGCGUCUCCCUCCUAAGGAGAUGACUGCGGGUUCGAGUCCCGUACCGAACG [A43U G67C], the yeast fitness was found to be 0.778.
The figure for GUUCCGUUGGCGUAAUGGUAACGCGUCUCCCUCCUAAGGAGAUGACUGCGGGUUCGAGUCCCGUACAGAACG [A43U G67A] is 0.79.
In the case of GUUCCGUUGGCGUAAUGGUAACGCGUCUCCCUCCUAAGGAGAUGACUGCGGGUUCGAGUCCCGUACUGAACG [A43U G67U], the yeast fitness was 0.87.
Regarding GUUCCGUUGGCGUAAUGGUAACGCGUCUCCCUCCUAAGGAGAUGACUGCAGGUUCGGGUCCCGUACGGAACG [A43U G50A A57G], the yeast fitness is at most 0.5.
The figure for GUUCCGUUGGCGUAAUGGUAACGCGUCUCCCUCCUAAGGAGAUGACUGCGGGUUCGAGUCGCGUACGGAACG [A43U C61G] is 0.716; for GUUCCGUUGGCGUAAUGGUAACGCGUCUCCCUCCUAAGGAGAUGACUGCGGGUUCGAGUCUCGUACGGAACG [A43U C61U] it is 0.969.
The figure for GUUCCGUUGGCGUAAUGGUAACGCGUCUCCCUCCUAAGGAGAAAACUGUGGGUUCGAGUCCAGUACCGAACG [G44A C49U C62A G67C] is at most 0.5; for GUUCCGUUGGCGUAAUGGUAACGCGUCUCCCUCCUAAGGAGAUGACUGCGGGUUCGAGUCCCGUACGCAACG [A43U G68C] it is 0.815; for GUUCCGUUGGCGUAAUGGUAACGCGUCUCCCUCCUAAGGAGAUGACUGCGGGUUCGAGUCCCGUACGAAACG [A43U G68A] it is 0.669.
The figure for GUUCCGUUGGCGUAAUGGUAACGCGUCUCCCUCCUAAGGAGAUGACUGCGAGUUUGAGUCCCGUACGGAACG [A43U G51A C55U] is at most 0.5; for GUUCCGUUGGCGUAAUGGUAACGCGUCUCCCUCCUAAGGAGAUGACUGCGGGUUCGAGUGCCGUACGGACCG [A43U C60G A70C] it is 0.599; for GUUCCGUUGGCGUAAUGGUAACGCGUCUCCCUCCUAAGGAGAAAACUGCGGGUUCGUGUCCCGUACGGAACG [G44A A57U] it is 0.635.
Regarding GUUCCGUUGGCGUAAUGGUAACGCGUCUCCCUCCUAAGGAGAAAACUGCGGGUCCCAGUCCCGUACGGAACG [G44A U54C G56C], the yeast fitness was at most 0.5.
For the variant GUUCCGUUGGCGUAAUGGUAACGCGUCUCCCUCCUAAGGAGAAAACUGCGGGUUCGAGUCCCGUAGGGAACG [G44A C66G], the yeast fitness worked out at 0.641.
The figure for GUUCCGUUGGCGUAAUGGUAACGCGUCUCCCUCCUAAGGAGAAAACUGCGGGUUCGAGUCCCGUACGGAACG [G44A] is 0.982; for GUUCCGUUGGCGUAAUGGUAACGCGUCUCCCUCCUAAGGAGAAAAUUGCGGGUUCGAAUCCCGUACGGAACG [G44A C46U G58A] it is 0.687.
The figure for GUUCCGUUGGCGUAAUGGUAACGCGUCUCCCUCCUAAGGAGAUGACUGCGGGUUCGAGUCCGGUAAGGCACG [A43U C62G C66A A69C] is 0.67.
The figure for GUUCCGUUGGCGUAAUGGUAACGCGUCUCCCUCCUAAGGAGAAAACUGCGGGUCCGAGUCCCGUACGGAACG [G44A U54C] is 0.723; for GUUCCGUUGGCGUAAUGGUAACGCGUCUCCCUCCUAAGGAGAUGACUACGGGUUCGAGUCCAGUAGGGAACG [A43U G48A C62A C66G] it is 0.533; for GUUCCGUUGGCGUAAUGGUAACGCGUCUCCCUCCUAAGGAGAUGACUGCGGGUUCGAGUGCCGUAUGGAACG [A43U C60G C66U] it is 0.534.
In the case of GUUCCGUUGGCGUAAUGGUAACGCGUCUCCCUCCUAAGGAGAUGACUGCGGGUUCGAGUCCGGUACGGAACG [A43U C62G], the yeast fitness was found to be 0.805.
The figure for GUUCCGUUGGCGUAAUGGUAACGCGUCUCCCUCCUAAGGAGAUGACUGCGGGUUCGAGUCCUGUACGGAACG [A43U C62U] is 1.01; for GUUCCGUUGGCGUAAUGGUAACGCGUCUCCCUCCUAAGGAGAUGAGUGCGGGUACGAGUCCCAUACGGAACG [A43U C46G U54A G63A] it is 0.726.
Take GUUCCGUUGGCGUAAUGGUAACGCGUCUCCCUCCUAAGGAGAAAACUGCGGGUUUGAGUCCCGAACGGCACG [G44A C55U U64A A69C]: the yeast fitness was at most 0.5.
The figure for GUUCCGUUGGCGUAAUGGUAACGCGUCUCCCUCCUAAGGAGAUGACUACGGGAUCGAGUCCCGUACGGAACG [A43U G48A U53A] is 0.506; for GUUCCGUUGGCGUAAUGGUAACGCGUCUCCCUCCUAAGGAGAAAACUGCGGGUUCGAGUCGCGUACGGAACG [G44A C61G] it is 0.597.
The figure for GUUCCGUUGGCGUAAUGGUAACGCGUCUCCCUCCUAAGGAGAUGACUGCGGGCUCGAGUCCCGUACGGAACG [A43U U53C] is 0.854; for GUUCCGUUGGCGUAAUGGUAACGCGUCUCCCUCCUAAGGAGAUGACUGCGGGAUCGAGUCCCGUACGGAACG [A43U U53A] it is 0.666; for GUUCCGUUGGCGUAAUGGUAACGCGUCUCCCUCCUAAGGAGAUGACUGCGGGUUCGAGUGUCGUACGGAACG [A43U C60G C61U] it is at most 0.5.
The figure for GUUCCGUUGGCGUAAUGGUAACGCGUCUCCCUCCUAAGGAGAAAACUGCGGGUUUGAGUCCCGUACGGCACG [G44A C55U A69C] is 0.585; for GUUCCGUUGGCGUAAUGGUAACGCGUCUCCCUCCUAAGGAGAAAACUGCGGGUUCGAGUCCCCUACGGAACG [G44A G63C] it is 0.826.
Consider GUUCCGUUGGCGUAAUGGUAACGCGUCUCCCUCCUAAGGAGAAAACUGCGGGUUCGAGUCCCAUACGGAACG [G44A G63A], for which the yeast fitness was determined as 0.97.
The figure for GUUCCGUUGGCGUAAUGGUAACGCGUCUCCCUCCUAAGGAGAAAAUUGCGGGUUCGAGUCCUGUACGGAACG [G44A C46U C62U] is 0.723.
The figure for GUUCCGUUGGCGUAAUGGUAACGCGUCUCCCUCCUAAGGAGAAAACUGGGGGUUCGAGUCCCGUACGGAACG [G44A C49G] is 0.714.
The figure for GUUCCGUUGGCGUAAUGGUAACGCGUCUCCCUCCUAAGGAGAUGACUGCGGGUUCAAGUCCCGUACGGAUCG [A43U G56A A70U] is 0.948; for GUUCCGUUGGCGUAAUGGUAACGCGUCUCCCUCCUAAGGAGAUGACUGCGGGUUCGAGUCCCGCACGGAACG [A43U U64C] it is 1.02; for GUUCCGUUGGCGUAAUGGUAACGCGUCUCCCUCCUAAGGAGAAAACUGCGGGUUCGGAUCCCGUACGGAACG [G44A A57G G58A] it is 0.695.
